Consider 94 compounds from ChEMBL document CHEMBL4513216, “Probing the Open Global Health Chemical Diversity Library for Multistage-Active Starting Points for Next-Generation Antimalarials” (ACS Infect Dis, 2020).

The structures appear in SMILES notation.

A short description of the data set: Toxicity liver stage against HepG2, at 10uM. The class given is cell-based. The arrangement: test concentration 10 uM, cell line HepG2-A16-CD81EGFP. Particulars: human, HepG2-A16-CD81EGFP cells; read-out: INHIBITION
Put shortly:
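Uninfected HepG2-A16-CD81EGFP cells, 3 × 10^3 per well, 1536-well, plated on prespotted compound at 10 μM final, parasite-free screening media added to match infected plates; puromycin 10 μM positive, DMSO 0.5% negative; run in parallel with 48 h PbLuc assay at 37 °C, 5% CO2; viability by CellTiter-Glo luminescence, normalized to controls.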
`OCCc1cc(CC2(NCc3ccncc3)COC2)no1`: the cytotoxicity at 10 µM was -3.56%.

Turning to `COc1cccc(CN2C[C@@H](F)[C@@H](OCc3nc4cnccc4[nH]3)C2)c1`, the cytotoxicity at 10 µM is -1.72%.

Take `CCc1c(C)sc2c1c(N)nc(=O)n2CCN(C)C`: the cytotoxicity at 10 µM was 3.85%.

`Cc1nn(-c2ccc(C(=O)O)cc2)c2c1C(C(F)(F)F)SCC(=O)N2` (centres undefined): the cytotoxicity at 10 µM is -1.24%.

With `O=C(NCCc1ccccc1)NCC(O)c1cccs1` (centres undefined), the cytotoxicity at 10 µM is -11.9%.

For `COc1cccc2sc(N(C)CC(=O)NCc3nc(C)no3)nc12`, the cytotoxicity at 10 µM is -1.53%.

As for `O=S(=O)(c1ccccc1)N1C[C@@H]2CCN[C@@H]2C1`, the cytotoxicity at 10 µM came to 2.58%.

Turning to `CCc1nc(-c2noc3ccc(C(=O)N(C)CCOC)cc23)co1`, the cytotoxicity at 10 µM is -138%.

For the compound `COCC1c2nnn(CC3CC3)c2CCN1C(=O)CS(C)(=O)=O` (centres undefined), the cytotoxicity at 10 µM is -129%.

With `O=C(NCc1ccccc1)N1CCC2(CC(=O)N(c3ccccc3)C2)C1` (centres undefined), the cytotoxicity at 10 µM is 2.61%.

Regarding `O=C(NCC1CCCO1)c1nc2c(s1)CCCN2CC1CC1` (centres undefined), the cytotoxicity at 10 µM was -0.843%.

In the case of `O=C1CC[C@H]2[C@H](CCN2C(=O)c2ccc[nH]2)N1CCN1CCOCC1`, the cytotoxicity at 10 µM was determined as 3.3%.

For the compound `NC(=O)CSc1nnc2n1N=CN(c1ccccc1F)C2`, the cytotoxicity at 10 µM is -3.78%.

Consider `CCCc1cc(=O)[nH]c2nnc(SCC(=O)NCc3ccc(C)cc3)n12`, for which the cytotoxicity at 10 µM is -15.7%.

As to `O=C(NCC(Cc1cccc(F)c1)N1CCCC1=O)c1cnccn1` (centres undefined), the cytotoxicity at 10 µM was -5.06%.

As for `CC(=O)N1CC[C@H]2OCC[C@@H](C(=O)N3CCCCO3)[C@@H]2C1`, the cytotoxicity at 10 µM is -5.1%.

`O=C(NCC1CC1)C1CN(C(=O)c2ccncc2)CC12CCOCC2` (centres undefined): the cytotoxicity at 10 µM is 0.381%.

For `COc1c(C(=O)NCC2CCCO2)nnn1Cc1ccccc1` (centres undefined), the cytotoxicity at 10 µM was found to be 7.47%.

As for `Cc1cccc(Nc2noc3c2CN(C(=O)c2ccn(C)n2)CC3)c1C`, the cytotoxicity at 10 µM is -0.61%.

Take `COc1ccccc1N1CC(NC(=O)Cn2cc(C(C)C)nn2)CC1=O` (centres undefined): the cytotoxicity at 10 µM was found to be 11.5%.

For the compound `Nc1nc(N)c2c(n1)OC1(CCN(Cc3nccs3)C1)C2` (centres undefined), the cytotoxicity at 10 µM came to 0.861%.

For the compound `O=C(NCc1ccc2c(c1)OCO2)[C@H]1C=CCN1c1ncccn1`, the cytotoxicity at 10 µM is -4.52%.

As for `CN(C)c1ccc(CC2CCCN(c3cnccn3)C2)nn1` (centres undefined), the cytotoxicity at 10 µM amounted to 4.71%.

`O=C(C1CCC1)N1CCCC(c2ccnc(Nc3cnccn3)n2)C1` (centres undefined): the cytotoxicity at 10 µM was -22.7%.

Regarding `O=C(c1cscn1)N1CCC(Cc2cnc3[nH]ccc3c2)C1` (centres undefined), the cytotoxicity at 10 µM was -26.5%.

With `NC(=O)CN(CC(N)=O)Cc1cccc(Oc2ccccc2)c1`, the cytotoxicity at 10 µM was -5.05%.

Regarding `CCn1cnnc1CNC(=O)NC(c1ccccc1)C1CCCC1` (centres undefined), the cytotoxicity at 10 µM was 12%.

Turning to `CN(C)C(=O)Cn1cnc2c(Br)cccc2c1=O`, the cytotoxicity at 10 µM was -8.97%.

`CCc1cc(NC(=O)N2CCC(Oc3cccnc3)C2)n(C)n1` (centres undefined): the cytotoxicity at 10 µM stood at 5.95%.

Consider `Cc1noc(C)c1NS(=O)(=O)c1cc(C(=O)O)cc(Cl)c1Cl`, for which the cytotoxicity at 10 µM came to 6.14%.

Take `O=C(NCCN1CCOCC1)c1ccc(-c2ccccc2)[nH]c1=O`: the cytotoxicity at 10 µM was 1.58%.

Take `Cc1ccc(C(=O)NCCN2CCOCC2)c(=O)[nH]1`: the cytotoxicity at 10 µM was -8.44%.

On to `N#Cc1ccnc(N2CCN(CC(O)c3ccccc3Cl)CC2)c1` (centres undefined), for which the cytotoxicity at 10 µM is 1.7%.

Take `Cc1nnc(C(C)NCC2(c3ccc(F)cc3)CCCCC2)o1` (centres undefined): the cytotoxicity at 10 µM came to 2.39%.

With `CC1(NC(=O)Cc2csc(NC(=O)c3ccccc3)n2)CCS(=O)(=O)C1` (centres undefined), the cytotoxicity at 10 µM was found to be 0.271%.

Take `O=C(NCCCN1CCOCC1)c1cc(-c2ccccc2)[nH]n1`: the cytotoxicity at 10 µM was -161%.

Take `O=C(NCc1ccccc1F)NC1CCCN(c2ncccn2)C1` (centres undefined): the cytotoxicity at 10 µM turned out to be 7.81%.

Regarding `O=C(NCc1nnc2n1CCC2)NCC1(c2cccc(F)c2)CC1`, the cytotoxicity at 10 µM is -6.03%.

Turning to `CCOC(=O)c1nc(CN2CCN(C(C)C(=O)NC3CC3)CC2)cs1` (centres undefined), the cytotoxicity at 10 µM is -2.52%.

Consider `NC(=O)CCS(=O)(=O)Cc1ccc(OCC(F)(F)F)cc1`, for which the cytotoxicity at 10 µM was -4.16%.

As to `CCS(=O)(=O)CC(=O)NC1(c2ccc(Cl)c(Cl)c2)CC1`, the cytotoxicity at 10 µM is -2.6%.

For `O=C1NCCN1C1CCN(Cc2ccccn2)CC1`, the cytotoxicity at 10 µM is 4.08%.

Turning to `Cc1cnn(CC2CCCN2Cc2coc(-c3ccccc3)n2)c1` (centres undefined), the cytotoxicity at 10 µM is -5.26%.

Regarding `CN(C)C(=O)NC1COC2(CCN(S(=O)(=O)c3ccccc3)CC2)C1` (centres undefined), the cytotoxicity at 10 µM is -88.5%.

As for `CC1(c2ccccc2)CCC(=O)N(CC2(N3CCOCC3)CCCC2)C1` (centres undefined), the cytotoxicity at 10 µM worked out at 8.8%.

In the case of `COCC1CCN(Cc2cc(O)c3c(C)ccc(C)c3n2)CC1`, the cytotoxicity at 10 µM was -6.09%.

Regarding `Clc1cccc2c3c([nH]c12)CCN(Cc1cc2n(n1)CCNC2)C3`, the cytotoxicity at 10 µM was -0.735%.

`O=C(O)C1(n2ccc(-c3ccco3)n2)CCN(Cc2ccsc2)CC1`: the cytotoxicity at 10 µM was -129%.

On to `CN1CCN(Cc2nnc(C3CCN(S(C)(=O)=O)CC3)n2C)CC1`, for which the cytotoxicity at 10 µM is 4.67%.

`Cn1cc(C(=O)N2CC[C@H](N3CCOCC3)[C@H](CCCO)C2)cn1`: the cytotoxicity at 10 µM is -158%.

For `Cc1cc(C2CCC2)nc(N2CCC3(CCCN(C)C3=O)C2)n1` (centres undefined), the cytotoxicity at 10 µM was -6.62%.

On to `Cc1nonc1C(=O)N1CC[C@@]2(O)CCN(C3CCCCC3)C[C@H]2C1`, for which the cytotoxicity at 10 µM was -132%.

With `Cc1ccc(C(N)=O)c(N2C[C@H]3OC(=O)N(C4CCCC4)[C@H]3C2)n1`, the cytotoxicity at 10 µM amounted to 5.54%.

As to `O=C(N1CCCC1)N1CCCC(c2nccn2Cc2ccncc2)C1` (centres undefined), the cytotoxicity at 10 µM turned out to be 8.2%.

With `Cc1ccc(C2(C(=O)N3CCC(n4cc(C(C)O)nn4)CC3)CC2)cc1` (centres undefined), the cytotoxicity at 10 µM is -2.26%.

For the compound `COC(=O)c1ccc(OC)c(CN2CCN(CC(C)C)C(=O)C2C)c1` (centres undefined), the cytotoxicity at 10 µM is -20.3%.

For the compound `Cc1onc(N)c1S(=O)(=O)N1CCCCC1C` (centres undefined), the cytotoxicity at 10 µM is 12.4%.

Turning to `CNc1ncccc1C(=O)N1CCc2c(nc(N)[nH]c2=O)C1`, the cytotoxicity at 10 µM was determined as 3.61%.

With `Cn1ncc2c(N3CCN(CCO)CC3)nc(C3CCCC3)nc21`, the cytotoxicity at 10 µM is -4.07%.

`O=C(O)[C@@H]1CN(CCOCCO)C[C@H]1c1ccccc1`: the cytotoxicity at 10 µM is -2.33%.

In the case of `N#Cc1ccc(C(=O)N2CCC3(CC2)C(=O)Nc2ccccc23)cn1`, the cytotoxicity at 10 µM is 13.5%.

Consider `COc1c(C2CCCN2C(=O)c2cnc(C)cn2)c(C)nn1C` (centres undefined), for which the cytotoxicity at 10 µM was determined as 2.58%.

Regarding `CC(=O)N(C)c1nc(CN2CCCC2Cn2nc(C)cc2C)cs1` (centres undefined), the cytotoxicity at 10 µM is -10.3%.

On to `Cc1nc(NC(=O)CCc2c(C)nc3cc(O)nn3c2C)sc1C`, for which the cytotoxicity at 10 µM is -13.5%.

As for `COc1ccccc1CC(=O)NS(=O)(=O)c1ccc(NC(C)=O)cc1`, the cytotoxicity at 10 µM was -2.18%.

As to `CCCC(=O)NC(C(=O)OC)c1cc(F)ccc1F` (centres undefined), the cytotoxicity at 10 µM was 8.55%.

On to `COc1cc(CCC(=O)NC2CCN(C)CC2)ccc1OCC(F)(F)F`, for which the cytotoxicity at 10 µM is -8.82%.

With `Cc1ccc(C2=CCN(C(=O)C3CCN(C)C(=O)C3)CC2)cc1` (centres undefined), the cytotoxicity at 10 µM was -12.1%.

As for `Cn1cc(C2CCCN2CCc2nc3ccccc3c(=O)[nH]2)cn1` (centres undefined), the cytotoxicity at 10 µM was -12.9%.

As to `Cc1cc(C)c(CNC(=O)N2CCCC2c2ccccn2)c(=O)[nH]1` (centres undefined), the cytotoxicity at 10 µM was determined as 1.17%.

For `CC(=O)N1CCN(C(=O)CN2CCCC2Cn2nc(C)cc2C)CC1` (centres undefined), the cytotoxicity at 10 µM is -12.2%.

As for `O=C(NCCNc1ncccn1)N1CCN(c2nccs2)CC1`, the cytotoxicity at 10 µM is -13.8%.

For the compound `CC(O)(CN1CCN(CCO)CC1)c1cccc(C(F)(F)F)c1` (centres undefined), the cytotoxicity at 10 µM was -17.5%.

For `Cn1ccnc1CN1CCCC1Cn1cccn1` (centres undefined), the cytotoxicity at 10 µM was -13.8%.

On to `Cc1cnn(CC2CCCN2C(=O)CCc2ccncc2)c1` (centres undefined), for which the cytotoxicity at 10 µM was -10.6%.

With `N#Cc1ccsc1C(=O)N1CCCN(Cc2cscn2)CC1`, the cytotoxicity at 10 µM came out at 3.48%.

Turning to `CC1COCCN1Cc1nc(-c2cccc(Br)c2)no1` (centres undefined), the cytotoxicity at 10 µM was -3.04%.

As to `Cc1noc2ncc(C(=O)NCC3CCOC3)cc12` (centres undefined), the cytotoxicity at 10 µM is -1.47%.

In the case of `Cn1ccnc1CN1CCN(CC(O)c2cccc(F)c2)CC1` (centres undefined), the cytotoxicity at 10 µM was found to be 1.59%.

As for `Cc1cccc(CC(=O)N2CCN(c3nccn3C)CC2)c1`, the cytotoxicity at 10 µM was found to be 8.68%.

As to `COCCN1CC2(CCN(C(=O)c3ccno3)CC2)c2ccccc21`, the cytotoxicity at 10 µM was 0.729%.

Regarding `CCS(=O)(=O)N1C[C@@H](Oc2ccccn2)[C@H]2OCCC[C@H]21`, the cytotoxicity at 10 µM worked out at 5.08%.

On to `CCS(=O)(=O)N1CCCC2(CCCN2Cc2cccc(Cl)c2)C1` (centres undefined), for which the cytotoxicity at 10 µM is -143%.

Regarding `Cn1cnc2c(N3CCCC3)nc(C3CCN(CC4CC4)CC3)cc21`, the cytotoxicity at 10 µM is -5.26%.

For the compound `Cc1ccc(CN2C[C@@H](OCc3csc(C)n3)[C@H]3COC[C@H]32)s1`, the cytotoxicity at 10 µM was -5.21%.

On to `Cc1noc(C)c1CN1C[C@@H](OCc2ccccn2)[C@H]2OCCC[C@H]21`, for which the cytotoxicity at 10 µM was -3.14%.

Take `O[C@@H]1CCN(CC2CC2)[C@H]1Cc1ccccc1`: the cytotoxicity at 10 µM amounted to 3.57%.

`c1cnc(NC[C@H]2OC[C@@H]3CCN(Cc4nccs4)C[C@@H]32)nc1`: the cytotoxicity at 10 µM was -3.38%.

As for `FC(F)(F)c1cccc(-c2c[nH]c(C3CCCN3)n2)c1` (centres undefined), the cytotoxicity at 10 µM is -3.25%.

In the case of `O=C(NCc1cn2c(n1)CN(Cc1cccc(F)c1)CC2)C1CCC1`, the cytotoxicity at 10 µM came to 8.79%.

For the compound `CCc1ccc(CN2Cc3nccn3CC(Cn3cncn3)C2)o1` (centres undefined), the cytotoxicity at 10 µM was -137%.

As for `CO[C@H]1CN(C(=O)c2cccnc2)[C@@H]2CCCO[C@H]12`, the cytotoxicity at 10 µM was 5%.

In the case of `CN(Cc1ccco1)C[C@H]1OC[C@@H]2CCN(Cc3ccccn3)C[C@@H]21`, the cytotoxicity at 10 µM was -3.22%.

Consider `COCCN1C(=O)CCC12CCC(NC(=O)c1cnccn1)CC2` (centres undefined), for which the cytotoxicity at 10 µM is -6.19%.
